In ChEMBL document CHEMBL1123311, “Synthesis and antitumor and antiviral properties of 5-halo- and 5-(trifluoromethyl)-2'-deoxyuridine 3',5'-cyclic monophosphates and neutral triesters” (1986):
Values after ≈ are worked out from the molar mass of the structure shown.

Columns and labels:
Human alphaherpesvirus 2 [1] = assay: Evaluation of antiviral activity against Herpes simplex virus type 2 (HSV-2) strain 196.; type: functional
Procedure, shortened: (§1)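 Virus-induced cytopathogenicity scored in primary rabbit kidney cell cultures. Value is the minimum concentration reducing cytopathogenicity by 50%. Cytotoxicity on uninfected cells was read as the minimal concentration causing a microscopically detectable change in normal cell morphology, tested up to 400 μg/mL.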

Human alphaherpesvirus 2 [2] = assay: Evaluation of antiviral activity against Herpes simplex virus type 2 (HSV-2) strain G; type: functional; procedure, shortened: as §1
Human alphaherpesvirus 2 [3] = assay: Evaluation of antiviral activity against Herpes simplex virus type 2 (HSV-2) strain Lyons; type: functional; procedure, shortened: as §1
Human alphaherpesvirus 1 [4] = assay: Evaluation of antiviral activity against Herpes simplex virus type 1 (HSV-1) strain F; type: functional; procedure, shortened: as §1
Human alphaherpesvirus 1 [5] = assay: Evaluation of antiviral activity against Herpes simplex virus type 1 (HSV-1) strain McIntyre; type: functional; procedure, shortened: as §1
L1210 [6] = assay: Evaluation of antitumor activity against mutant murine leukemia L1210 cells; type: functional; settings: Mus musculus, read-out: ID50 (the source's name)
Procedure, shortened: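 Proliferation of mutant murine leukemia L1210/BdUrd cells, selected from parental L1210/0 for growth in 260 μg/mL 5-bromo-2'-deoxyuridine. Value is the dose inhibiting proliferation by 50%.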

L1210 [7] = assay: Evaluation of cytostatic activity by using antitumor assays against murine leukemia L1210 cells; type: functional; settings: Mus musculus, read-out: ID50 (the source's name)
[8] = tested on: Vesicular stomatitis virus; assay: Evaluation of antiviral activity against Vesicular stomatitis virus.; type: functional; procedure, shortened: as §1
Vaccinia virus = assay: Evaluation of antiviral activity against Vaccinia virus; type: functional; settings: Orthopoxvirus vaccinia; procedure, shortened: as §1
Raji = assay: Evaluation of antitumor activity against thymidine kinase deficient Raji cell line; type: functional; settings: Homo sapiens, read-out: ID50 (the source's name)
Homo sapiens = species: Homo sapiens; assay: Evaluation for antitumor activity against human lymphoblast Raji cells; type: functional; settings: Homo sapiens, Raji; read-out: ID50 (the source's name)
Human alphaherpesvirus 1 [9] = assay: Evaluation of antiviral activity against Herpes simplex virus type 1 (HSV-1) strain KOS.; type: functional; procedure, shortened: as §1
[10] = molecular target: Thymidylate synthase (Mus musculus) (UniProt P07607); assay: Compound was evaluated for the inhibition of L1210 Thymidylate synthase
Sequence of Thymidylate synthase (Mus musculus) (P07607 whole entry, looked up): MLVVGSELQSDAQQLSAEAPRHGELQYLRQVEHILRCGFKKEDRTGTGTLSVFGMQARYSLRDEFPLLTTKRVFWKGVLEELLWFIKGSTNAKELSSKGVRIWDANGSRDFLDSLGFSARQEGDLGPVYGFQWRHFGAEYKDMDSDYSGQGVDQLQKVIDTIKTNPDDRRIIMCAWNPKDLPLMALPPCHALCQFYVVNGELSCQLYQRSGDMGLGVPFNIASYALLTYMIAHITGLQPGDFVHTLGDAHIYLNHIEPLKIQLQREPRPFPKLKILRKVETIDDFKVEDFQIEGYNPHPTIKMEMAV
Procedure, shortened: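 Thymidylate (dTMP) synthetase inhibition measured with a partially purified extract of L1210 cells as the enzyme source.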

[11] = molecular target: Thymidylate synthase (Mus musculus) (UniProt P07607); assay: Compound was evaluated for the inhibition of L1210 thymidylate synthetase (L1210 dTMP)
Procedure, shortened: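 Enzyme source was a partially purified extract of murine leukemia L1210 cells. The dTMP synthetase assay followed an earlier published method, and no reaction conditions are given here.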

[12] = tested on: Vesicular stomatitis virus; assay: Compound was evaluated for the antiviral activity against Vesicular stomatitis virus.; type: functional; procedure, shortened: as §1

O=c1[nH]c(=O)n([C@H]2C[C@H](O)[C@@H](CO)O2)cc1Br [BROXURIDINE]
MIC50 (Human alphaherpesvirus 2 [1]): 0.2 µg/mL (≈ 0.651 µM)
MIC50 (Human alphaherpesvirus 2 [2]): 0.2 µg/mL (≈ 0.651 µM)
MIC50 (Human alphaherpesvirus 2 [3]): 0.07 µg/mL (≈ 0.228 µM)
MIC50 (Human alphaherpesvirus 1 [4]): 0.2 µg/mL (≈ 0.651 µM)
MIC50 (Human alphaherpesvirus 1 [5]): 0.2 µg/mL (≈ 0.651 µM)
IC50 (L1210 [6]): > 1000 µg/mL
IC50 (L1210 [7]): 33.8 µg/mL (≈ 110 µM)
MIC50 [8]: > 400 µg/mL
MIC50 (Vaccinia virus): 0.07 µg/mL (≈ 0.228 µM)
IC50 (Raji): > 1000 µg/mL
IC50 (Homo sapiens): 17.5 µg/mL (≈ 57 µM)
MIC50 (Human alphaherpesvirus 1 [9]): 0.2 µg/mL (≈ 0.651 µM)

O=c1[nH]c(=O)n([C@H]2C[C@H](O)[C@@H](COP(=O)(O)O)O2)cc1Br
MIC50 (Human alphaherpesvirus 2 [1]): 0.2 µg/mL (≈ 0.517 µM)
MIC50 (Human alphaherpesvirus 2 [2]): 0.2 µg/mL (≈ 0.517 µM)
MIC50 (Human alphaherpesvirus 2 [3]): 0.07 µg/mL (≈ 0.181 µM)
MIC50 (Human alphaherpesvirus 1 [4]): 0.2 µg/mL (≈ 0.517 µM)
MIC50 (Human alphaherpesvirus 1 [5]): 0.2 µg/mL (≈ 0.517 µM)
IC50 (L1210 [6]): 457 µg/mL (≈ 1180 µM)
IC50 (L1210 [7]): 34.6 µg/mL (≈ 89.4 µM)
MIC50 [8]: > 400 µg/mL
MIC50 (Vaccinia virus): 0.07 µg/mL (≈ 0.181 µM)
IC50 (Raji): > 1000 µg/mL
Ki/Km [10]: 2.16
IC50 (Homo sapiens): 26 µg/mL (≈ 67.2 µM)
MIC50 (Human alphaherpesvirus 1 [9]): 0.2 µg/mL (≈ 0.517 µM)

N.O=c1[nH]c(=O)n([C@H]2C[C@@H]3O[PH](O)(O)OC[C@H]3O2)cc1Cl
MIC50 (Human alphaherpesvirus 2 [1]): 150 µg/mL
MIC50 (Human alphaherpesvirus 2 [2]): 40 µg/mL
MIC50 (Human alphaherpesvirus 2 [3]): 20 µg/mL
MIC50 (Human alphaherpesvirus 1 [4]): 100 µg/mL
MIC50 (Human alphaherpesvirus 1 [5]): 100 µg/mL
IC50 (L1210 [6]): > 1000 µg/mL
IC50 (L1210 [7]): 337 µg/mL
Ki/Km [11]: > 356
MIC50 [12]: > 400 µg/mL
MIC50 (Vaccinia virus): 2 µg/mL
IC50 (Raji): > 1000 µg/mL
IC50 (Homo sapiens): 337 µg/mL
MIC50 (Human alphaherpesvirus 1 [9]): 20 µg/mL

O=c1[nH]c(=O)n([C@H]2C[C@H](O)[C@@H](COP(=O)(O)O)O2)cc1/C=C/Br
MIC50 (Human alphaherpesvirus 2 [1]): > 400 µg/mL
MIC50 (Human alphaherpesvirus 2 [2]): 20 µg/mL (≈ 48.4 µM)
MIC50 (Human alphaherpesvirus 2 [3]): 100 µg/mL (≈ 242 µM)
MIC50 (Human alphaherpesvirus 1 [4]): 0.02 µg/mL (≈ 0.0484 µM)
MIC50 (Human alphaherpesvirus 1 [5]): 0.02 µg/mL (≈ 0.0484 µM)
MIC50 [8]: > 400 µg/mL
MIC50 (Vaccinia virus): 7 µg/mL (≈ 16.9 µM)
MIC50 (Human alphaherpesvirus 1 [9]): 0.02 µg/mL (≈ 0.0484 µM)

N.O=c1[nH]c(=O)n([C@H]2C[C@@H]3O[PH](O)(O)OC[C@H]3O2)cc1Br
MIC50 (Human alphaherpesvirus 2 [1]): 20 µg/mL
MIC50 (Human alphaherpesvirus 2 [2]): 2 µg/mL
MIC50 (Human alphaherpesvirus 2 [3]): 2 µg/mL
MIC50 (Human alphaherpesvirus 1 [4]): 2 µg/mL
MIC50 (Human alphaherpesvirus 1 [5]): 2 µg/mL
IC50 (L1210 [6]): > 1000 µg/mL
IC50 (L1210 [7]): 457 µg/mL
MIC50 [8]: > 400 µg/mL
MIC50 (Vaccinia virus): 1 µg/mL
IC50 (Raji): > 1000 µg/mL
Ki/Km [10]: > 354
IC50 (Homo sapiens): 224 µg/mL
MIC50 (Human alphaherpesvirus 1 [9]): 2 µg/mL

O=c1[nH]c(=O)n([C@H]2C[C@H](O)[C@@H](CO)O2)cc1I [IDOXURIDINE]
MIC50 (Human alphaherpesvirus 2 [1]): 0.4 µg/mL (≈ 1.13 µM)
MIC50 (Human alphaherpesvirus 2 [2]): 0.2 µg/mL (≈ 0.565 µM)
MIC50 (Human alphaherpesvirus 2 [3]): 0.1 µg/mL (≈ 0.282 µM)
MIC50 (Human alphaherpesvirus 1 [4]): 0.2 µg/mL (≈ 0.565 µM)
MIC50 (Human alphaherpesvirus 1 [5]): 0.2 µg/mL (≈ 0.565 µM)
IC50 (L1210 [6]): > 500 µg/mL
IC50 (L1210 [7]): 16 µg/mL (≈ 45.2 µM)
MIC50 [8]: > 400 µg/mL
MIC50 (Vaccinia virus): 0.2 µg/mL (≈ 0.565 µM)
IC50 (Raji): > 500 µg/mL
IC50 (Homo sapiens): 8 µg/mL (≈ 22.6 µM)
MIC50 (Human alphaherpesvirus 1 [9]): 0.2 µg/mL (≈ 0.565 µM)

O=c1[nH]c(=O)n([C@H]2C[C@H](O)[C@@H](COP(=O)(O)O)O2)cc1C(F)(F)F
MIC50 (Human alphaherpesvirus 2 [1]): 0.7 µg/mL (≈ 1.86 µM)
MIC50 (Human alphaherpesvirus 2 [2]): 0.7 µg/mL (≈ 1.86 µM)
MIC50 (Human alphaherpesvirus 2 [3]): 0.6 µg/mL (≈ 1.59 µM)
MIC50 (Human alphaherpesvirus 1 [4]): 0.7 µg/mL (≈ 1.86 µM)
MIC50 (Human alphaherpesvirus 1 [5]): 0.4 µg/mL (≈ 1.06 µM)
IC50 (L1210 [6]): 38 µg/mL (≈ 101 µM)
IC50 (L1210 [7]): 0.017 µg/mL (≈ 0.0452 µM)
MIC50 [8]: > 400 µg/mL
MIC50 (Vaccinia virus): 0.2 µg/mL (≈ 0.532 µM)
IC50 (Raji): 212 µg/mL (≈ 564 µM)
Ki/Km [10]: 0.061
IC50 (Homo sapiens): 0.169 µg/mL (≈ 0.449 µM)
MIC50 (Human alphaherpesvirus 1 [9]): 0.7 µg/mL (≈ 1.86 µM)

O=c1[nH]c(=O)n([C@H]2C[C@H](O)[C@@H](CO)O2)cc1/C=C/Br [BRIVUDINE]
MIC50 (Human alphaherpesvirus 2 [1]): 70 µg/mL (≈ 210 µM)
MIC50 (Human alphaherpesvirus 2 [2]): 4 µg/mL (≈ 12 µM)
MIC50 (Human alphaherpesvirus 2 [3]): 7 µg/mL (≈ 21 µM)
MIC50 (Human alphaherpesvirus 1 [4]): 0.02 µg/mL (≈ 0.06 µM)
MIC50 (Human alphaherpesvirus 1 [5]): 0.07 µg/mL (≈ 0.21 µM)
MIC50 [8]: > 400 µg/mL
MIC50 (Vaccinia virus): 4 µg/mL (≈ 12 µM)
MIC50 (Human alphaherpesvirus 1 [9]): 0.02 µg/mL (≈ 0.06 µM)

COP1(=O)OC[C@H]2O[C@@H](n3cc(Br)c(=O)[nH]c3=O)C[C@@H]2O1 (stereo partly specified)
MIC50 (Human alphaherpesvirus 2 [1]): > 200 µg/mL
MIC50 (Human alphaherpesvirus 2 [2]): > 200 µg/mL
MIC50 (Human alphaherpesvirus 2 [3]): 70 µg/mL (≈ 183 µM)
MIC50 (Human alphaherpesvirus 1 [4]): > 200 µg/mL
MIC50 (Human alphaherpesvirus 1 [5]): > 200 µg/mL
IC50 (L1210 [6]): > 100 µg/mL
IC50 (L1210 [7]): > 100 µg/mL
MIC50 [8]: > 200 µg/mL
MIC50 (Vaccinia virus): 10 µg/mL (≈ 26.1 µM)
IC50 (Raji): > 100 µg/mL
IC50 (Homo sapiens): > 100 µg/mL
MIC50 (Human alphaherpesvirus 1 [9]): > 200 µg/mL

O=c1[nH]c(=O)n([C@H]2C[C@H](O)[C@@H](CO)O2)cc1F [FLOXURIDINE]
MIC50 (Human alphaherpesvirus 2 [1]): 150 µg/mL (≈ 609 µM)
MIC50 (Human alphaherpesvirus 2 [2]): 8 µg/mL (≈ 32.5 µM)
MIC50 (Human alphaherpesvirus 2 [3]): 10 µg/mL (≈ 40.6 µM)
MIC50 (Human alphaherpesvirus 1 [4]): 8 µg/mL (≈ 32.5 µM)
MIC50 (Human alphaherpesvirus 1 [5]): 4 µg/mL (≈ 16.2 µM)
IC50 (L1210 [6]): 1.8 µg/mL (≈ 7.31 µM)
IC50 (L1210 [7]): 0.02 µg/mL (≈ 0.0812 µM)
MIC50 [8]: > 200 µg/mL
MIC50 (Vaccinia virus): 0.1 µg/mL (≈ 0.406 µM)
IC50 (Raji): 1.55 µg/mL (≈ 6.3 µM)
IC50 (Homo sapiens): 0.004 µg/mL (≈ 0.0162 µM)
MIC50 (Human alphaherpesvirus 1 [9]): 6 µg/mL (≈ 24.4 µM)
